Experimental data: ChEMBL document CHEMBL3593177, “Benzimidazole derivatives as potential dual inhibitors for PARP-1 and DHODH” (Bioorg Med Chem, 2015)

Assays:
[1] = molecular target: Poly [ADP-ribose] polymerase 1 (Homo sapiens, UniProt P09874); test: Inhibition of PARP-1 (unknown origin) assessed as incorporation of biotinylated poly (ADP-ribose) onto histone protein after 60 mins by TACS-Sapphire substarte-based colorimetric analysis
[2] = molecular target: T1, Dihydroorotate dehydrogenase (quinone), mitochondrial (Homo sapiens, UniProt Q02127); test: Inhibition of DHODH (unknown origin) using L-DHO, DUQ, DCIP as substrate preincubated for 30 mins followed by substrate addition measured after 20 mins by multilabel plate reader analysis
[3] = molecular target: T1, Dihydroorotate dehydrogenase (quinone), mitochondrial; test: Inhibition of DHODH (unknown origin) using L-DHO, DUQ, DCIP as substrate at 1 uM preincubated for 30 mins followed by substrate addition measured after 20 mins by multilabel plate reader analysis relative to control
[4] = molecular target: T1, Dihydroorotate dehydrogenase (quinone), mitochondrial; test: Inhibition of DHODH (unknown origin) using L-DHO, DUQ, DCIP as substrate at 10 uM preincubated for 30 mins followed by substrate addition measured after 20 mins by multilabel plate reader analysis relative to control
Procedure, shortened: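 Single-concentration screen at 10 µM. DHODH (25 ng) was preincubated with compound for 30 min at room temperature in 50 mM Tris-HCl, 150 mM KCl, 0.8% Triton, pH 8.0, with 1% DMSO final. The reaction was started with a substrate mix of 20 mM L-DHO, 2 mM DUQ and 2 mM DCIP (added-mix concentrations). DCIP reduction was followed as the drop in A610, read from 20 min, every 10 min for 1 h.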

[5] = molecular target: T1, Dihydroorotate dehydrogenase (quinone), mitochondrial; test: Inhibition of human DHODH using L-DHO, DUQ, DCIP as substrate preincubated for 30 mins followed by substrate addition measured after 20 mins

Poly [ADP-ribose] polymerase 1, sequence (P09874 whole entry): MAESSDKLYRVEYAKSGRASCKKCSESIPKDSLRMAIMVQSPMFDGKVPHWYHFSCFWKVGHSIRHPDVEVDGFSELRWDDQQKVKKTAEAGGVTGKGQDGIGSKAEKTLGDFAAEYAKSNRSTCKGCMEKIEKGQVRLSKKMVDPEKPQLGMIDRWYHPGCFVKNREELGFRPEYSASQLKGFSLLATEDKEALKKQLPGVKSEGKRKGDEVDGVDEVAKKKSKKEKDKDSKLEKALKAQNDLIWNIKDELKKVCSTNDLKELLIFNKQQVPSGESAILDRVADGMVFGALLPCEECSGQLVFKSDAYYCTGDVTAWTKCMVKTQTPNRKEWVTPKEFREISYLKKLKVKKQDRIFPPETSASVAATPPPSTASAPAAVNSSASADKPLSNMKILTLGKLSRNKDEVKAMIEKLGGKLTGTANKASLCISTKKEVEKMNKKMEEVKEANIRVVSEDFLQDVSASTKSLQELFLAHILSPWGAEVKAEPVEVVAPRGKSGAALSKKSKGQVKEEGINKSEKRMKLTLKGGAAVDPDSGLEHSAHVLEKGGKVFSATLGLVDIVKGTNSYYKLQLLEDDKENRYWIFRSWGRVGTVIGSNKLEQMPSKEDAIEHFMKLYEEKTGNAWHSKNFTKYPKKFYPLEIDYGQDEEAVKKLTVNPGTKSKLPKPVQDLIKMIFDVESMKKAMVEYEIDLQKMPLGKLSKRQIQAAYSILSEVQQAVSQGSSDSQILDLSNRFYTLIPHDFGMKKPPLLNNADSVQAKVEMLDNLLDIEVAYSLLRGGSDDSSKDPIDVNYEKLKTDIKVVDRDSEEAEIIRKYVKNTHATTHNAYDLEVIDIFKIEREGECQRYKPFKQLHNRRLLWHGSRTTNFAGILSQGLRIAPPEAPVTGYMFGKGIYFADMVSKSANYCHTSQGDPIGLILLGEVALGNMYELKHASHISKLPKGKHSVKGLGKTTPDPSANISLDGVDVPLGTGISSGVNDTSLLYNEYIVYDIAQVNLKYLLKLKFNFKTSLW
T1 sequence (Q02127 whole entry): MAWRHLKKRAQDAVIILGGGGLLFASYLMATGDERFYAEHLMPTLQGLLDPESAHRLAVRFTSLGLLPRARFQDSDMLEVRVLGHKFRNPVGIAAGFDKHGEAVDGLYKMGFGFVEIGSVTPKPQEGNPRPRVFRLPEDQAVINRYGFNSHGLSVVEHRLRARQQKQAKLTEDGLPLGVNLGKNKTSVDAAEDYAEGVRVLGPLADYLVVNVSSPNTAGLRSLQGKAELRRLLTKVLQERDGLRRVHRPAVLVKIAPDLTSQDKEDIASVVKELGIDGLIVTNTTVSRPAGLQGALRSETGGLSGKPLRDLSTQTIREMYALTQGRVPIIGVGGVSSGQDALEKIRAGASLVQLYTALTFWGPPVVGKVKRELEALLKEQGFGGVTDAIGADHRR

Row | SMILES | IC50 [1] | inhibition [4] | further results
1 | CC(=O)Nc1ccccc1COc1ccc(-c2ccc(-c3nc4c(C(=O)O)cc(C)cc4[nH]3)cc2)cc1 | 10600 nM | – | IC50 [2]: 300 nM
2 | CC(=O)Nc1cccc(-c2ccc(-c3nc4c(C(N)=O)cccc4[nH]3)cc2)c1 | 460 nM | – | inhibition [3]: 45%
3 | CC(=O)Nc1ccc(COc2ccc(-c3ccc(-c4nc5c(C(=O)O)cc(C)cc5[nH]4)cc3)cc2)cc1 | – | – | IC50 [2]: 13 nM
4 | NC(=O)c1cccc2[nH]c(-c3ccc(-c4cncc(CN5CCCC5)c4)cc3)nc12 | 61 nM | – | –
5 | NC(=O)c1cc(F)cc2[nH]c(-c3ccc(-c4cccc(NC(=O)C5CC5)c4)cc3F)nc12 | 1280 nM | – | –
6 | CC(=O)Nc1cccc(-c2ccc(-c3nc4c(C(=O)O)cc(C)cc4[nH]3)cc2)c1 | – | – | IC50 [2]: 1380 nM
7 | NC(=O)c1cccc2[nH]c(-c3ccc(-c4ccc(C(=O)N5CCCC5)nc4)cc3)nc12 | 12 nM | < 15% | –
8 | CC(=O)Nc1cccc(COc2ccc(-c3ccc(-c4nc5c(C(=O)O)cc(C)cc5[nH]4)cc3)cc2)c1 | – | – | IC50 [2]: 28 nM
9 | NC(=O)c1cccc2[nH]c(-c3ccc(-c4ccc(OCCN5CCCCC5)cc4)cc3)nc12 | 720 nM | – | –
10 | O=C(O)c1cccc2[nH]c(-c3ccc(-c4ccccc4)cc3)nc12 | – | – | IC50 [5]: 750 nM
11 | CC(=O)Nc1ccc(-c2ccc(-c3nc4c(C(=O)O)cc(C)cc4[nH]3)cc2)cc1 | – | – | IC50 [2]: 210 nM
12 | NC(=O)c1cccc2[nH]c(-c3ccc(-c4cncc(C(=O)N5CCCC5)c4)cc3)nc12 | 29 nM | – | –
13 | NC(=O)c1cccc2[nH]c(-c3ccc(-c4ccccc4)cc3)nc12 | 710 nM | – | IC50 [2]: 9800 nM
14 | Cc1cc(C(N)=O)c2nc(-c3ccc(-c4ccc(C(=O)N5CCCC5)cc4)cc3)[nH]c2c1 | – | < 15% | –
15 | NC(=O)c1cccc2[nH]c(-c3ccc(-c4ccc(OCCCN5CCCCC5)cc4)cc3)nc12 | 2280 nM | < 15% | –
16 | Cc1cc(C(N)=O)c2nc(-c3ccc(C#N)cc3)[nH]c2c1 | – | < 15% | –
17 | NC(=O)c1cccc2[nH]c(-c3ccc(C(F)(F)F)cc3)nc12 | – | < 15% | –
18 | COc1cc(-c2ccc(-c3nc4c(C(N)=O)cc(F)cc4[nH]3)cc2)ccc1NC(=O)C1CC1 | 5960 nM | < 15% | –
19 | Cc1cc(C(N)=O)c2nc(-c3ccc(C(F)(F)F)cc3)[nH]c2c1 | – | < 15% | –
20 | CCC(=O)Nc1ccc(-c2ccc(-c3nc4c(C(N)=O)cc(F)cc4[nH]3)cc2)cc1 | 1720 nM | < 15% | –
21 | CC(=O)Nc1ccccc1-c1ccc(-c2nc3c(C(N)=O)cccc3[nH]2)cc1 | 140 nM | – | –
22 | COc1ccc(-c2nc3c(C(N)=O)cc(C)cc3[nH]2)cc1 | – | < 15% | –
23 | COc1ccc(-c2nc3c(C(N)=O)cccc3[nH]2)cc1 | – | < 15% | –
24 | NC(=O)c1cc(F)cc2[nH]c(-c3ccc(-c4ccc(NC(=O)C5CC5)cc4F)cc3F)nc12 | 84 nM | – | –
25 | CC(=O)Nc1ccc(-c2ccc(-c3nc4c(C(N)=O)cccc4[nH]3)cc2)cn1 | 49 nM | – | –
26 | NC(=O)c1cccc2[nH]c(-c3ccc(-c4ccc(N)nc4)cc3)nc12 | 32 nM | – | –
27 | NC(=O)c1cccc2[nH]c(-c3ccc(-c4ccc(C(=O)N5CCCC5)cc4)cc3)nc12 | 310 nM | – | –
28 | Cc1cc(C(N)=O)c2nc(-c3ccc(-c4ccccc4)cc3)[nH]c2c1 | – | – | IC50 [2]: 7800 nM
29 | COc1cc(-c2ccc(-c3nc4c(C(N)=O)cc(F)cc4[nH]3)c(F)c2)ccc1NC(=O)C1CC1 | 980 nM | – | –
